Reference: ChEMBL document CHEMBL1157043, “An eco-friendly synthesis and antimicrobial activities of dihydro-2H-benzo- and naphtho-1,3-oxazine derivatives” (Eur J Med Chem, 2010)
Converted amounts (≈) assume the structure as drawn.

How the values were obtained:
[1] = test system: Cryptococcus neoformans; experiment: Antimicrobial activity against Cryptococcus neoformans after 24 hrs; format: functional
Outline: (§1)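 Broth microdilution per NCCLS guidelines in MOPS-buffered RPMI 1640. Starting inoculum was 1-5 × 10^3 cfu/mL, and plates were incubated at 35 °C. MIC was read spectrophotometrically at 492 nm after 24–48 h for yeasts and 72–96 h for mycelial fungi.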

[2] = test system: Staphylococcus aureus; experiment: Antimicrobial activity against Staphylococcus aureus after 24 hrs; format: functional
Outline: (§2)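 NCCLS microdilution in Mueller Hinton broth. Strains were grown 24 h on nutrient agar at 37 °C, suspended at about 1.0–2.0 × 10^7 cells/mL (McFarland-matched) in saline with 0.05% Tween 20, then diluted 100 µL into 10 mL medium. Compounds were taken from a 1 mg/mL DMSO stock as twofold dilutions, top final 50 µg/mL. Incubation was 35 °C in a moist, dark chamber, and MIC was read spectrophotometrically at 24 h.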

[3] = test system: Escherichia coli; experiment: Antimicrobial activity against Escherichia coli after 24 hrs; format: functional; outline: as §2
[4] = test system: Klebsiella pneumoniae; experiment: Antimicrobial activity against Klebsiella pneumoniae after 24 hrs; format: functional; outline: as §2
[5] = test system: Candida parapsilosis; experiment: Antimicrobial activity against Candida parapsilosis ATCC 22019 after 24 hrs; format: functional; conditions: Lodderomyces parapsilosis, ATCC 22019, 24 h; outline: as §1
[6] = test system: Trichophyton mentagrophytes; experiment: Antimicrobial activity against Trichophyton mentagrophytes after 72 to 96 hrs
[7] = test system: Pseudomonas aeruginosa; experiment: Antimicrobial activity against Pseudomonas aeruginosa after 24 hrs; format: functional; outline: as §2
[8] = test system: Aspergillus fumigatus; experiment: Antimicrobial activity against Aspergillus fumigatus after 72 to 96 hrs
[9] = test system: Sporothrix schenckii; experiment: Antimicrobial activity against Sporothrix schenckii after 24 hrs; format: functional; outline: as §1
[10] = test system: Candida albicans; experiment: Antimicrobial activity against Candida albicans after 24 hrs; format: functional; outline: as §1

| Compound | MIC [1] | MIC [2] | MIC [3] | MIC [4] | MIC [5] | MIC [6] | MIC [7] | MIC [8] | MIC [9] | MIC [10] |
| --- | --- | --- | --- | --- | --- | --- | --- | --- | --- | --- |
| Cc1ccc2c(c1)CN(CCN1COc3ccc(C)cc3C1)CO2 | 50 µg/mL (≈ 154 µM) | > 50 µg/mL | > 50 µg/mL | > 50 µg/mL | 50 µg/mL (≈ 154 µM) | 25 µg/mL (≈ 77.1 µM) | > 50 µg/mL | 50 µg/mL (≈ 154 µM) | 12.5 µg/mL (≈ 38.5 µM) | 50 µg/mL (≈ 154 µM) |
| CCCCN1COc2ccc3ccccc3c2C1 | 50 µg/mL (≈ 207 µM) | > 50 µg/mL | > 50 µg/mL | > 50 µg/mL | > 50 µg/mL | 25 µg/mL (≈ 104 µM) | > 50 µg/mL | > 50 µg/mL | 50 µg/mL (≈ 207 µM) | > 50 µg/mL |
| Clc1ccc(N2COc3ccc4ccccc4c3C2)c(Cl)c1 | > 50 µg/mL | > 50 µg/mL | > 50 µg/mL | > 50 µg/mL | > 50 µg/mL | 50 µg/mL (≈ 151 µM) | > 50 µg/mL | > 50 µg/mL | > 50 µg/mL | > 50 µg/mL |
| c1ccc(N2COc3ccc4ccccc4c3C2)cc1 | > 50 µg/mL | > 50 µg/mL | 50 µg/mL (≈ 191 µM) | > 50 µg/mL | > 50 µg/mL | > 50 µg/mL | 50 µg/mL (≈ 191 µM) | > 50 µg/mL | 25 µg/mL (≈ 95.7 µM) | 50 µg/mL (≈ 191 µM) |
| Brc1ccc(N2COc3ccc4ccccc4c3C2)cc1 | 50 µg/mL (≈ 147 µM) | > 50 µg/mL | > 50 µg/mL | > 50 µg/mL | > 50 µg/mL | 50 µg/mL (≈ 147 µM) | 50 µg/mL (≈ 147 µM) | > 50 µg/mL | 50 µg/mL (≈ 147 µM) | > 50 µg/mL |
| Cc1ccc2c(c1)CN(c1ccccc1)CO2 | > 50 µg/mL | 50 µg/mL (≈ 222 µM) | 25 µg/mL (≈ 111 µM) | 50 µg/mL (≈ 222 µM) | 50 µg/mL (≈ 222 µM) | 25 µg/mL (≈ 111 µM) | > 50 µg/mL | 50 µg/mL (≈ 222 µM) | 12.5 µg/mL (≈ 55.5 µM) | > 50 µg/mL |
| CC1(C)S[C@@H]2[C@H](NC(=O)[C@H](N)c3ccccc3)C(=O)N2[C@H]1C(=O)O [AMPICILLIN] |  | 0.19 µg/mL (≈ 0.544 µM) | 50 µg/mL (≈ 143 µM) | 0.39 µg/mL (≈ 1.12 µM) |  |  | 50 µg/mL (≈ 143 µM) |  |  |  |
| CCCCN1COc2ccc(Cl)cc2C1 | > 50 µg/mL | > 50 µg/mL | > 50 µg/mL | > 50 µg/mL | > 50 µg/mL | 50 µg/mL (≈ 222 µM) | > 50 µg/mL | > 50 µg/mL | 25 µg/mL (≈ 111 µM) | > 50 µg/mL |
| c1ccc(CN2COc3ccc4ccccc4c3C2)cc1 | > 50 µg/mL | > 50 µg/mL | > 50 µg/mL | > 50 µg/mL | > 50 µg/mL | 50 µg/mL (≈ 182 µM) | > 50 µg/mL | > 50 µg/mL | 50 µg/mL (≈ 182 µM) | > 50 µg/mL |
| c1ccc2c(c1)CN(C1CCCCC1)CO2 | > 50 µg/mL | > 50 µg/mL | > 50 µg/mL | > 50 µg/mL | > 50 µg/mL | 50 µg/mL (≈ 230 µM) | > 50 µg/mL | > 50 µg/mL | > 50 µg/mL | > 50 µg/mL |
| c1ccc(N2COc3c(ccc4ccccc34)C2)cc1 | > 50 µg/mL | > 50 µg/mL | > 50 µg/mL | > 50 µg/mL | > 50 µg/mL | > 50 µg/mL | > 50 µg/mL | > 50 µg/mL | > 50 µg/mL | > 50 µg/mL |
| GENTAMICIN |  | 0.39 µg/mL | 0.78 µg/mL | 0.78 µg/mL |  |  | 0.78 µg/mL |  |  |  |
| c1ccc(N2COc3ccccc3C2)cc1 | > 50 µg/mL | > 50 µg/mL | 50 µg/mL (≈ 237 µM) | > 50 µg/mL | 50 µg/mL (≈ 237 µM) | 25 µg/mL (≈ 118 µM) | > 50 µg/mL | 50 µg/mL (≈ 237 µM) | 25 µg/mL (≈ 118 µM) | > 50 µg/mL |
| Cc1ccc2c(c1)CN(c1ccccc1Cl)CO2 | 25 µg/mL (≈ 96.3 µM) | > 50 µg/mL | 50 µg/mL (≈ 193 µM) | > 50 µg/mL | 50 µg/mL (≈ 193 µM) | 12.5 µg/mL (≈ 48.1 µM) | 50 µg/mL (≈ 193 µM) | 50 µg/mL (≈ 193 µM) | 12.5 µg/mL (≈ 48.1 µM) | 50 µg/mL (≈ 193 µM) |
| Clc1ccc(Cl)c(N2COc3ccc4ccccc4c3C2)c1 | > 50 µg/mL | > 50 µg/mL | 50 µg/mL (≈ 151 µM) | > 50 µg/mL | > 50 µg/mL | 50 µg/mL (≈ 151 µM) | > 50 µg/mL | > 50 µg/mL | > 50 µg/mL | > 50 µg/mL |
| c1ccc2c3c(ccc2c1)OCN(C1CCCCC1)C3 | 50 µg/mL (≈ 187 µM) | > 50 µg/mL | > 50 µg/mL | > 50 µg/mL | > 50 µg/mL | 25 µg/mL (≈ 93.5 µM) | > 50 µg/mL | > 50 µg/mL | 50 µg/mL (≈ 187 µM) | 50 µg/mL (≈ 187 µM) |
| CCCCN1COc2ccccc2C1 | > 50 µg/mL | > 50 µg/mL | 50 µg/mL (≈ 261 µM) | > 50 µg/mL | > 50 µg/mL | 50 µg/mL (≈ 261 µM) | > 50 µg/mL | > 50 µg/mL | 50 µg/mL (≈ 261 µM) | > 50 µg/mL |
| OC(Cn1cncn1)(Cn1cncn1)c1ccc(F)cc1F [FLUCONAZOLE] | 1 µg/mL (≈ 3.27 µM) |  |  |  | 1 µg/mL (≈ 3.27 µM) | 1 µg/mL (≈ 3.27 µM) |  | 2 µg/mL (≈ 6.53 µM) | 2 µg/mL (≈ 6.53 µM) | 0.5 µg/mL (≈ 1.63 µM) |
| Fc1ccc(N2COc3ccc4ccccc4c3C2)cc1 | 50 µg/mL (≈ 179 µM) | > 50 µg/mL | > 50 µg/mL | 50 µg/mL (≈ 179 µM) | > 50 µg/mL | 25 µg/mL (≈ 89.5 µM) | 50 µg/mL (≈ 179 µM) | > 50 µg/mL | 50 µg/mL (≈ 179 µM) | > 50 µg/mL |
| Cc1cccc2c1OCN(c1ccccc1)C2 | > 50 µg/mL | 50 µg/mL (≈ 222 µM) | 25 µg/mL (≈ 111 µM) | > 50 µg/mL | 50 µg/mL (≈ 222 µM) | 25 µg/mL (≈ 111 µM) | > 50 µg/mL | 50 µg/mL (≈ 222 µM) | 25 µg/mL (≈ 111 µM) | 50 µg/mL (≈ 222 µM) |
| Cc1ccc(N2COc3ccc(Cl)cc3C2)cc1 | 50 µg/mL (≈ 193 µM) | 12.5 µg/mL (≈ 48.1 µM) | 6.25 µg/mL (≈ 24.1 µM) | 25 µg/mL (≈ 96.3 µM) | 25 µg/mL (≈ 96.3 µM) | 12.5 µg/mL (≈ 48.1 µM) | > 50 µg/mL | 25 µg/mL (≈ 96.3 µM) | 6.25 µg/mL (≈ 24.1 µM) | 25 µg/mL (≈ 96.3 µM) |
| Clc1ccc2c(c1)CN(c1ccccc1)CO2 | 50 µg/mL (≈ 203 µM) | 25 µg/mL (≈ 102 µM) | 12.5 µg/mL (≈ 50.9 µM) | 50 µg/mL (≈ 203 µM) | 50 µg/mL (≈ 203 µM) | 12.5 µg/mL (≈ 50.9 µM) | > 50 µg/mL | 25 µg/mL (≈ 102 µM) | 6.25 µg/mL (≈ 25.4 µM) | 50 µg/mL (≈ 203 µM) |
| CC(=O)N1CCN(c2ccc(OCC3COC(Cn4ccnc4)(c4ccc(Cl)cc4Cl)O3)cc2)CC1 (stereo not given) [KETOCONAZOLE] | 0.001 µg/mL (≈ 0.00188 µM) |  |  |  | 0.031 µg/mL (≈ 0.0583 µM) | 4 µg/mL (≈ 7.53 µM) |  | 2 µg/mL (≈ 3.76 µM) | 0.031 µg/mL (≈ 0.0583 µM) | 0.002 µg/mL (≈ 0.00376 µM) |
